Test results reported in PMC4624502 (Experimental eye research, 2015).

Legend:
[1] = biological target: T1, zebrafish IRBP module 1 (z1) (Danio rerio, UniProt F1Q9N9); assay: X-ray crystal structure, […] Å; format: binding; settings: oleic acid in hydrophobic pocket of domain A; pH 7.5, PEG 8000
T1 sequence (F1Q9N9 22-330): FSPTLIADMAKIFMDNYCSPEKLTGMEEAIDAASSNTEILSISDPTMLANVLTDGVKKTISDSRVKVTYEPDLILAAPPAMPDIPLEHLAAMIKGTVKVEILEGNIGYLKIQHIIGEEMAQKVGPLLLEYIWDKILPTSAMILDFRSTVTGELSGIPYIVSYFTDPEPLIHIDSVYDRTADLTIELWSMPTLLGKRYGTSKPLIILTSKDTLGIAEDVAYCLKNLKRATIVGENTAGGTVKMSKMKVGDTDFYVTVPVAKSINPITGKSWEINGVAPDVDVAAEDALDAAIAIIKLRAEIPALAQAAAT

[2] = biological target: T2, zIRBP (zebrafish IRBP, gene II product, full-length two-module) (Danio rerio, UniProt F1Q9N9); assay: fluorescence titration, enhancement of retinol fluorescence; format: binding
T2 sequence (F1Q9N9 22-615): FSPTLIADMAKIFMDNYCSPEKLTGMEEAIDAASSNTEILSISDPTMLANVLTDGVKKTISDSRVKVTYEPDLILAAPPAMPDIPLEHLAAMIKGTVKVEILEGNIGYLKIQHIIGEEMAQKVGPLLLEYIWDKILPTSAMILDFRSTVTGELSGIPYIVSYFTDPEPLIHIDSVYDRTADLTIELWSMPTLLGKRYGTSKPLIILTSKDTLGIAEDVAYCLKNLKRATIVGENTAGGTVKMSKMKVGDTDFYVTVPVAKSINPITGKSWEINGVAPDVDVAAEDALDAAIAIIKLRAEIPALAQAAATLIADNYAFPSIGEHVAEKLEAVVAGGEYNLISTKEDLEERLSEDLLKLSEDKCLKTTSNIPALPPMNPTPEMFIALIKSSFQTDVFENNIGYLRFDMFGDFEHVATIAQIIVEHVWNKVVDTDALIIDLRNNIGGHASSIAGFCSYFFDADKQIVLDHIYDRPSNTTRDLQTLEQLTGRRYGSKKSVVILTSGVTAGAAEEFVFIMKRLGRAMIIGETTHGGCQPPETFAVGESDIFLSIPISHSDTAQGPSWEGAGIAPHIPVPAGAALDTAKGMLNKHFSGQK
Outline: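 Full-length zIRBP was expressed in E. coli BL21(DE3), His-trap purified, TEV-cleaved, and anion-exchange polished (>98% pure). Retinol in ethanol was added in 0.5 µL aliquots at 1 min intervals to 1 µM protein or to buffer (final alcohol ≤2%). Fluorescence was read at ex 330/em 480 nm with oleic acid at 0.0–0.112 µM. Kd came from a nonlinear least-squares one-site Hill fit.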

Compound | X-ray crystal structure, 1.90 Å [1] | Kd [2] [nM]
CCCCCCCC/C=C\CCCCCCCC(=O)O [oleic acid] | electron density for an extended oleic acid molecule in domain A | –
CC1=C(/C=C/C(C)=C/C=C/C(C)=C/CO)C(C)(C)CCC1 [all-trans retinol] | – | 910 ± 50
